Test system: aryl hydrocarbon receptor (Cavia porcellus)
Experiment: AHR ligand binders displacing [3H]TCDD, late-stage follow-up, counter-screen for AHR activator project, cell lysate, guinea pig liver cytosol, radiometric, set 2 (AID 624400)
Settings: [3H]TCDD binding, hydroxyapatite, at 10 µM, hits give high values
In short: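 System: guinea pig hepatic cytosol with AHR; Amount: cytosol diluted to 2 mg protein per mL; Probe or stimulus: [3H]TCDD radioligand at 2 nM final; Replication: triplicate; Measured by: scintillation counting of hydroxyapatite-captured radioligand; Compound dosing: 10 µM single dose, 2% DMSO; Timing: 1 h binding incubation at room temperature; Medium: HEDG buffer, pH 7.5.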

Row | Structure (SMILES) | inhibition
1 | Cc1ccc(-c2cc(-c3ccc(F)cc3)n[nH]2)c(O)c1 | 19.8%
2 | Cc1ccc(-c2cc(-c3ccc(Cl)cc3)n[nH]2)c(O)c1 | 61.7%
3 | Cc1ccc(-c2cc(-c3cccc(F)c3)n[nH]2)c(O)c1 | 34.8%

From PubChem BioAssay AID624400 (The Scripps Research Institute Molecular Screening Center, 2012)
